Assay results taken from ChEMBL document CHEMBL1149713, “1,2,4-benzothiadiazine linked pyrrolo[2,1-c][1,4]benzodiazepine conjugates: synthesis, DNA-binding affinity and cytotoxicity” (Bioorg Med Chem Lett, 2007).
pIC50: −log10 of the molar value.

How the values were obtained:
PC-3 = experiment: Cytotoxicity against human PC3 cells; assay type: functional, cell-based
In short: (§1)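 Sulforhodamine B (SRB) assay in human cancer cell lines: lung (A549, Hop62), breast (Zr-75-1), oral (DWD, KB, Gurav), prostate (PC3). IC50 in µM, mean of three determinations. Adriamycin as reference. Where IC50 was not reached within the concentrations tested, no value is given.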

A549 = experiment: Cytotoxicity against human A549 cells; assay type: functional, cell-based; in short: as §1
KB = experiment: Cytotoxicity against human KB cells; assay type: functional, cell-based; in short: as §1
HOP-62 = experiment: Cytotoxicity against human Hop62 cells; assay type: functional, cell-based; in short: as §1
[1] = Cytotoxicity against human DWD cells; assay type: functional, cell-based; in short: as §1
ZR-75-1 = experiment: Cytotoxicity against human Zr75-1 cells; assay type: functional, cell-based; in short: as §1
[2] = Cytotoxicity against human Gurav cells; assay type: functional, cell-based; in short: as §1
DNA [3] = experiment: Binding affinity to calf thymus DNA at 20 uM after 36 hrs by thermal denaturation assay; assay type: nucleic-acid assay; settings: Bos taurus
DNA [4] = experiment: Binding affinity to calf thymus DNA at 20 uM after 18 hrs by thermal denaturation assay; assay type: nucleic-acid assay; settings: Bos taurus

Compound | pIC50 (PC-3) | pIC50 (A549) | pIC50 (KB) | pIC50 (HOP-62) | pIC50 [1] | pIC50 (ZR-75-1) | pIC50 [2] | ΔTm (DNA [3]) | ΔTm (DNA [4])
COc1cc2c(cc1OCCCCCN1CCN(C3=NS(=O)(=O)c4ccccc4N3C(C)C)CC1)N=C[C@@H]1CCCN1C2=O | 4.56 | 4.52 | 5.61 | 4.55 | 4.56 | 6.92 | 4.58 | 6.7 °C | 6.4 °C
COc1cc2c(cc1OCCCCN1CCN(C3=NS(=O)(=O)c4ccccc4N3c3ccccc3)CC1)N=C[C@@H]1CCCN1C2=O | 3.45 |  | 4.53 | 3.43 |  | 6.82 |  | 4.1 °C | 4.1 °C
COc1cccc2c1C(=O)c1c(O)c3c(c(O)c1C2=O)C[C@@](O)(C(=O)CO)C[C@@H]3O[C@H]1C[C@H](N)[C@H](O)[C@H](C)O1 [DOXORUBICIN] | 5.65 |  | 6.77 |  | 4.60 | 5.63 |  |  | 
COc1cc2c(cc1OCCCCCN1CCN(C3=NS(=O)(=O)c4ccccc4N3c3ccccc3)CC1)N=C[C@@H]1CCCN1C2=O | 5.63 | 4.52 | 5.64 |  |  |  | 3.45 | 4.6 °C | 4.4 °C
COc1cc2c(cc1OCCCCN1CCN(C3=NS(=O)(=O)c4ccccc4N3C(C)C)CC1)N=C[C@@H]1CCCN1C2=O |  |  | 4.58 | 3.46 |  | 5.65 |  | 4.3 °C | 4.2 °C
COc1cc2c(cc1O)N=C[C@@H]1CCCN1C2=O |  |  |  |  |  |  |  | 0.7 °C | 0.7 °C
